In brackets after ≈: the same amount, converted by molar mass.
Key:
Format in all cases: functional
Cryptococcus neoformans = assay: Antifungal activity against Cryptococcus neoformans ATCC BLS108 after 72 hrs by micro-broth dilution method; settings: ATCC BLS108, 72 h
How it was run: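 Quality-control ATCC strain included in each assay. Microbroth dilution per NCCLS M27-A2. DMSO-dissolved compounds were serially diluted in growth medium, inoculated and held at 35 °C, with MIC read at 72 h. MIC80 is the first well showing about 80% growth reduction versus the drug-free well. Tests were done in triplicate and the mean reported.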

Trichophyton rubrum = assay: Antifungal activity against Trichophyton rubrum clinical isolate by micro-broth dilution method
How it was run: (§1)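 Clinical isolate. MIC by broth microdilution following the NCCLS M27-A2 reference method for yeasts. Compounds were dissolved in DMSO, serially diluted in growth medium, inoculated and incubated at 35 °C. MIC80 is the first well with about 80% less growth than the drug-free well. Each test was run three times and the mean of replicates reported.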

Candida tropicalis = assay: Antifungal activity against Candida tropicalis clinical isolate by micro-broth dilution method; how it was run: as §1
Candida albicans = assay: Antifungal activity against Candida albicans ATCC Y0109 after 24 hrs by micro-broth dilution method; settings: ATCC Y0109, 24 h
How it was run: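 ATCC quality-control strain, tested in every assay. NCCLS M27-A2 broth microdilution. Compounds were dissolved in DMSO, serially diluted in growth medium, inoculated and incubated at 35 °C, with growth read at 24 h. MIC80 is the first well with about 80% growth reduction relative to the drug-free control. Each test was run three times and the mean of replicates taken.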

Candida parapsilosis = assay: Antifungal activity against Candida parapsilosis clinical isolate by micro-broth dilution method; settings: Lodderomyces parapsilosis; how it was run: as §1
[1] = Antifungal activity against Fonsecaea compacta clinical isolate by micro-broth dilution method; how it was run: as §1
Aspergillus fumigatus = assay: Antifungal activity against Aspergillus fumigatus clinical isolate by micro-broth dilution method; how it was run: as §1
Nannizzia gypsea = assay: Antifungal activity against Microsporum gypseum clinical isolate by micro-broth dilution method; how it was run: as §1

Structure (SMILES)	MIC80 (Cryptococcus neoformans) [µg/mL]	MIC80 (Trichophyton rubrum) [µg/mL]	MIC80 (Candida tropicalis) [µg/mL]	MIC80 (Candida albicans) [µg/mL]	MIC80 (Candida parapsilosis) [µg/mL]	MIC80 [1] [µg/mL]	MIC80 (Aspergillus fumigatus) [µg/mL]	MIC80 (Nannizzia gypsea) [µg/mL]
CCC(=O)Nc1ccc(N2CCN(CC(O)(Cn3cncn3)c3ccc(F)cc3F)CC2)c(C(F)(F)F)c1 (centres undefined)	1 (≈ 1.86 µM)	1 (≈ 1.86 µM)	0.25 (≈ 0.464 µM)	0.25 (≈ 0.464 µM)	1 (≈ 1.86 µM)	4 (≈ 7.43 µM)	16 (≈ 29.7 µM)	1 (≈ 1.86 µM)
O=C(/C=C/c1ccccc1Cl)Nc1ccc(N2CCN(CC(O)(Cn3cncn3)c3ccc(F)cc3F)CC2)c(C(F)(F)F)c1 (centres undefined)	0.25 (≈ 0.386 µM)			0.0625 (≈ 0.0966 µM)			4 (≈ 6.18 µM)	
O=C(Nc1ccc(N2CCN(CC(O)(Cn3cncn3)c3ccc(F)cc3F)CC2)c(C(F)(F)F)c1)c1ccc(Cl)cc1 (centres undefined)	> 64	4 (≈ 6.44 µM)	1 (≈ 1.61 µM)	4 (≈ 6.44 µM)	0.25 (≈ 0.403 µM)	4 (≈ 6.44 µM)	4 (≈ 6.44 µM)	0.25 (≈ 0.403 µM)
O=C(Nc1ccc(N2CCN(CC(O)(Cn3cncn3)c3ccc(F)cc3F)CC2)c(C(F)(F)F)c1)c1cccc(C(F)(F)F)c1 (centres undefined)	0.0625 (≈ 0.0955 µM)			0.0625 (≈ 0.0955 µM)			16 (≈ 24.4 µM)	
O=C(/C=C/c1ccc(F)cc1)Nc1ccc(N2CCN(CC(O)(Cn3cncn3)c3ccc(F)cc3F)CC2)c(C(F)(F)F)c1 (centres undefined)	0.25 (≈ 0.396 µM)			0.0156 (≈ 0.0247 µM)			4 (≈ 6.34 µM)	
CC(C)(C)c1ccc(C(=O)Nc2ccc(N3CCN(CC(O)(Cn4cncn4)c4ccc(F)cc4F)CC3)c(C(F)(F)F)c2)cc1 (centres undefined)	0.25 (≈ 0.389 µM)	4 (≈ 6.22 µM)	1 (≈ 1.56 µM)	4 (≈ 6.22 µM)	0.25 (≈ 0.389 µM)	4 (≈ 6.22 µM)	> 64	4 (≈ 6.22 µM)
C[C@@H](c1ncncc1F)[C@](O)(Cn1cncn1)c1ccc(F)cc1F [VORICONAZOLE]	0.0156 (≈ 0.0447 µM)	0.0039 (≈ 0.0112 µM)	0.25 (≈ 0.716 µM)	0.0156 (≈ 0.0447 µM)	1 (≈ 2.86 µM)	0.0156 (≈ 0.0447 µM)	1 (≈ 2.86 µM)	0.0039 (≈ 0.0112 µM)
CCCCCCCC(=O)Nc1ccc(N2CCN(CC(O)(Cn3cncn3)c3ccc(F)cc3F)CC2)c(C(F)(F)F)c1 (centres undefined)	16 (≈ 26.3 µM)	4 (≈ 6.57 µM)	16 (≈ 26.3 µM)	0.25 (≈ 0.411 µM)	4 (≈ 6.57 µM)	4 (≈ 6.57 µM)	> 64	0.25 (≈ 0.411 µM)
O=C(/C=C/c1ccco1)Nc1ccc(N2CCN(CC(O)(Cn3cncn3)c3ccc(F)cc3F)CC2)c(C(F)(F)F)c1 (centres undefined)	0.25 (≈ 0.415 µM)			0.25 (≈ 0.415 µM)			4 (≈ 6.64 µM)	
O=C(/C=C/c1cccc(Br)c1)Nc1ccc(N2CCN(CC(O)(Cn3cncn3)c3ccc(F)cc3F)CC2)c(C(F)(F)F)c1 (centres undefined)	0.25 (≈ 0.362 µM)			0.25 (≈ 0.362 µM)			1 (≈ 1.45 µM)	
CC(=O)Nc1ccc(N2CCN(CC(O)(Cn3cncn3)c3ccc(F)cc3F)CC2)c(C(F)(F)F)c1 (centres undefined)	0.25 (≈ 0.477 µM)	1 (≈ 1.91 µM)	0.25 (≈ 0.477 µM)	0.0625 (≈ 0.119 µM)	0.25 (≈ 0.477 µM)	1 (≈ 1.91 µM)	> 64	1 (≈ 1.91 µM)
O=C(/C=C/c1ccccc1F)Nc1ccc(N2CCN(CC(O)(Cn3cncn3)c3ccc(F)cc3F)CC2)c(C(F)(F)F)c1 (centres undefined)	0.25 (≈ 0.396 µM)			0.0625 (≈ 0.0991 µM)			4 (≈ 6.34 µM)	
O=C(Nc1ccc(N2CCN(CC(O)(Cn3cncn3)c3ccc(F)cc3F)CC2)c(C(F)(F)F)c1)c1ccc(OC(F)(F)F)cc1 (centres undefined)	16 (≈ 23.9 µM)	16 (≈ 23.9 µM)	4 (≈ 5.97 µM)	16 (≈ 23.9 µM)	4 (≈ 5.97 µM)	16 (≈ 23.9 µM)	64 (≈ 95.4 µM)	4 (≈ 5.97 µM)
CC(C)C(=O)Nc1ccc(N2CCN(CC(O)(Cn3cncn3)c3ccc(F)cc3F)CC2)c(C(F)(F)F)c1 (centres undefined)	1 (≈ 1.81 µM)	1 (≈ 1.81 µM)	1 (≈ 1.81 µM)	0.25 (≈ 0.452 µM)	0.25 (≈ 0.452 µM)	4 (≈ 7.24 µM)	64 (≈ 116 µM)	1 (≈ 1.81 µM)
O=C(/C=C/c1ccccc1[N+](=O)[O-])Nc1ccc(N2CCN(CC(O)(Cn3cncn3)c3ccc(F)cc3F)CC2)c(C(F)(F)F)c1 (centres undefined)	0.25 (≈ 0.38 µM)			0.25 (≈ 0.38 µM)			> 64	
COc1cccc(OC)c1/C=C/C(=O)Nc1ccc(N2CCN(CC(O)(Cn3cncn3)c3ccc(F)cc3F)CC2)c(C(F)(F)F)c1 (centres undefined)	1 (≈ 1.49 µM)			0.25 (≈ 0.372 µM)			> 64	
O=C(Nc1ccc(N2CCN(CC(O)(Cn3cncn3)c3ccc(F)cc3F)CC2)c(C(F)(F)F)c1)c1ccccc1 (centres undefined)	0.25 (≈ 0.426 µM)	1 (≈ 1.7 µM)	1 (≈ 1.7 µM)	1 (≈ 1.7 µM)	0.25 (≈ 0.426 µM)	4 (≈ 6.82 µM)	4 (≈ 6.82 µM)	1 (≈ 1.7 µM)
Cc1ccc(/C=C/C(=O)Nc2ccc(N3CCN(CC(O)(Cn4cncn4)c4ccc(F)cc4F)CC3)c(C(F)(F)F)c2)cc1 (centres undefined)	1 (≈ 1.6 µM)			0.25 (≈ 0.399 µM)			4 (≈ 6.38 µM)	
COc1ccc(/C=C/C(=O)Nc2ccc(N3CCN(CC(O)(Cn4cncn4)c4ccc(F)cc4F)CC3)c(C(F)(F)F)c2)cc1OC (centres undefined)	1 (≈ 1.49 µM)			1 (≈ 1.49 µM)			4 (≈ 5.95 µM)	

Structure (SMILES)	MIC80 (Cryptococcus neoformans) [µg/mL]	MIC80 (Trichophyton rubrum) [µg/mL]	MIC80 (Candida tropicalis) [µg/mL]	MIC80 (Candida albicans) [µg/mL]	MIC80 (Candida parapsilosis) [µg/mL]	MIC80 [1] [µg/mL]	MIC80 (Aspergillus fumigatus) [µg/mL]	MIC80 (Nannizzia gypsea) [µg/mL]
O=C(/C=C/c1ccc([N+](=O)[O-])cc1)Nc1ccc(N2CCN(CC(O)(Cn3cncn3)c3ccc(F)cc3F)CC2)c(C(F)(F)F)c1 (centres undefined)	0.25 (≈ 0.38 µM)			0.0156 (≈ 0.0237 µM)			4 (≈ 6.08 µM)	
O=C(/C=C/c1ccc(Br)cc1)Nc1ccc(N2CCN(CC(O)(Cn3cncn3)c3ccc(F)cc3F)CC2)c(C(F)(F)F)c1 (centres undefined)	0.25 (≈ 0.362 µM)			1 (≈ 1.45 µM)			1 (≈ 1.45 µM)	
CC(C)(C)C(=O)Nc1ccc(N2CCN(CC(O)(Cn3cncn3)c3ccc(F)cc3F)CC2)c(C(F)(F)F)c1 (centres undefined)	1 (≈ 1.76 µM)	4 (≈ 7.06 µM)	1 (≈ 1.76 µM)	0.25 (≈ 0.441 µM)	1 (≈ 1.76 µM)	4 (≈ 7.06 µM)	> 64	0.25 (≈ 0.441 µM)
CCc1ccc(C(=O)Nc2ccc(N3CCN(CC(O)(Cn4cncn4)c4ccc(F)cc4F)CC3)c(C(F)(F)F)c2)cc1 (centres undefined)	0.0625 (≈ 0.102 µM)			0.25 (≈ 0.407 µM)			4 (≈ 6.51 µM)	
N#Cc1cccc(/C=C/C(=O)Nc2ccc(N3CCN(CC(O)(Cn4cncn4)c4ccc(F)cc4F)CC3)c(C(F)(F)F)c2)c1 (centres undefined)	0.25 (≈ 0.392 µM)			0.25 (≈ 0.392 µM)			4 (≈ 6.27 µM)	
CCCCCC(=O)Nc1ccc(N2CCN(CC(O)(Cn3cncn3)c3ccc(F)cc3F)CC2)c(C(F)(F)F)c1 (centres undefined)	1 (≈ 1.72 µM)	4 (≈ 6.89 µM)	4 (≈ 6.89 µM)	1 (≈ 1.72 µM)	1 (≈ 1.72 µM)	16 (≈ 27.6 µM)	64 (≈ 110 µM)	4 (≈ 6.89 µM)
O=C(Nc1ccc(N2CCN(CC(O)(Cn3cncn3)c3ccc(F)cc3F)CC2)c(C(F)(F)F)c1)c1ccncc1 (centres undefined)	0.25 (≈ 0.425 µM)			0.0625 (≈ 0.106 µM)			1 (≈ 1.7 µM)	
O=C(Nc1ccc(N2CCN(CC(O)(Cn3cncn3)c3ccc(F)cc3F)CC2)c(C(F)(F)F)c1)c1cccnc1 (centres undefined)	0.25 (≈ 0.425 µM)			0.0625 (≈ 0.106 µM)			4 (≈ 6.81 µM)	
O=C(Nc1ccc(N2CCN(CC(O)(Cn3cncn3)c3ccc(F)cc3F)CC2)c(C(F)(F)F)c1)c1ccc(Cl)cc1Cl (centres undefined)	0.25 (≈ 0.381 µM)			0.25 (≈ 0.381 µM)			0.25 (≈ 0.381 µM)	
O=C(/C=C/c1cccc(F)c1)Nc1ccc(N2CCN(CC(O)(Cn3cncn3)c3ccc(F)cc3F)CC2)c(C(F)(F)F)c1 (centres undefined)	0.25 (≈ 0.396 µM)			0.25 (≈ 0.396 µM)			16 (≈ 25.4 µM)	
CCC(C)n1ncn(-c2ccc(N3CCN(c4ccc(OCC5COC(Cn6cncn6)(c6ccc(Cl)cc6Cl)O5)cc4)CC3)cc2)c1=O (centres undefined) [ITRACONAZOLE]	1 (≈ 1.42 µM)	0.0156 (≈ 0.0221 µM)	0.25 (≈ 0.354 µM)	1 (≈ 1.42 µM)	0.25 (≈ 0.354 µM)	0.25 (≈ 0.354 µM)	1 (≈ 1.42 µM)	0.0156 (≈ 0.0221 µM)
CCCC(=O)Nc1ccc(N2CCN(CC(O)(Cn3cncn3)c3ccc(F)cc3F)CC2)c(C(F)(F)F)c1 (centres undefined)	1 (≈ 1.81 µM)	4 (≈ 7.24 µM)	1 (≈ 1.81 µM)	1 (≈ 1.81 µM)	0.25 (≈ 0.452 µM)	4 (≈ 7.24 µM)	> 64	1 (≈ 1.81 µM)
Cc1ccc(C(=O)Nc2ccc(N3CCN(CC(O)(Cn4cncn4)c4ccc(F)cc4F)CC3)c(C(F)(F)F)c2)cc1 (centres undefined)	1 (≈ 1.67 µM)	4 (≈ 6.66 µM)	1 (≈ 1.67 µM)	1 (≈ 1.67 µM)	0.25 (≈ 0.416 µM)	16 (≈ 26.6 µM)	64 (≈ 107 µM)	1 (≈ 1.67 µM)
O=C(/C=C/c1cccc(Cl)c1)Nc1ccc(N2CCN(CC(O)(Cn3cncn3)c3ccc(F)cc3F)CC2)c(C(F)(F)F)c1 (centres undefined)	0.25 (≈ 0.386 µM)			0.25 (≈ 0.386 µM)			4 (≈ 6.18 µM)	
COc1ccc(C(=O)Nc2ccc(N3CCN(CC(O)(Cn4cncn4)c4ccc(F)cc4F)CC3)c(C(F)(F)F)c2)cc1 (centres undefined)	1 (≈ 1.62 µM)	1 (≈ 1.62 µM)	1 (≈ 1.62 µM)	1 (≈ 1.62 µM)	1 (≈ 1.62 µM)	16 (≈ 25.9 µM)	4 (≈ 6.49 µM)	1 (≈ 1.62 µM)
O=C(Nc1ccc(N2CCN(CC(O)(Cn3cncn3)c3ccc(F)cc3F)CC2)c(C(F)(F)F)c1)c1ccco1 (centres undefined)	0.25 (≈ 0.434 µM)			0.0625 (≈ 0.108 µM)			1 (≈ 1.73 µM)	
O=C(/C=C/c1ccc(Cl)cc1)Nc1ccc(N2CCN(CC(O)(Cn3cncn3)c3ccc(F)cc3F)CC2)c(C(F)(F)F)c1 (centres undefined)	0.25 (≈ 0.386 µM)			1 (≈ 1.55 µM)			1 (≈ 1.55 µM)	
O=C(/C=C/c1cccc([N+](=O)[O-])c1)Nc1ccc(N2CCN(CC(O)(Cn3cncn3)c3ccc(F)cc3F)CC2)c(C(F)(F)F)c1 (centres undefined)	0.0625 (≈ 0.095 µM)			0.25 (≈ 0.38 µM)			4 (≈ 6.08 µM)	
O=C(/C=C/c1ccc(Cl)c(Cl)c1)Nc1ccc(N2CCN(CC(O)(Cn3cncn3)c3ccc(F)cc3F)CC2)c(C(F)(F)F)c1 (centres undefined)	0.25 (≈ 0.367 µM)			0.25 (≈ 0.367 µM)			4 (≈ 5.87 µM)	
